Measurements as given in ChEMBL document CHEMBL1148681, “Synthesis and evaluation of (2-phenethyl-2H-1,2,3-triazol-4-yl)(phenyl)methanones as Kv1.5 channel blockers for the treatment of atrial fibrillation” (Bioorg Med Chem Lett, 2006).
Calls of active or inactive are those of the source. The rule behind the calls is not given here.

Tests used:
[1] = target: T1, Potassium voltage-gated channel subfamily A member 5 (Homo sapiens, UniProt P22460); assay: Blockade of Kv1.5 channel expressed in LTK cells by patch clamp method; assay type: functional, cell-based
T1 sequence (P22460 whole entry, the tested form may be a part): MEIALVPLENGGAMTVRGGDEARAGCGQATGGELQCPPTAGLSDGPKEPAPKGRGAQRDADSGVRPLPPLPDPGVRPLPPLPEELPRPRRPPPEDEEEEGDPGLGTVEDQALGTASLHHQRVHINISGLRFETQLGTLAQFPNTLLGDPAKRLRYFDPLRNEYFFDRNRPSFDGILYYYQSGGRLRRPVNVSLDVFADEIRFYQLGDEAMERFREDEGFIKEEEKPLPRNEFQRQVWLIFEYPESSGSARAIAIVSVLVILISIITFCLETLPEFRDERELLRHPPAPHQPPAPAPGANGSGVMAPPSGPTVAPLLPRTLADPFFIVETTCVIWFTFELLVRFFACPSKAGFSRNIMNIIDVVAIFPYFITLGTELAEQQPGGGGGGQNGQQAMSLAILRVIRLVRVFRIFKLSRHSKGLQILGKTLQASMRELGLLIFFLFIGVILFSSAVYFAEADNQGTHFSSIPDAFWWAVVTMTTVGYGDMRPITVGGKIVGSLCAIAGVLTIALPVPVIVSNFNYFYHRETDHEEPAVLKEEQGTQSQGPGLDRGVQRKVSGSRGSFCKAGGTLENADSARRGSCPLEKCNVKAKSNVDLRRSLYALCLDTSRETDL
In short: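 Dexamethasone-induced (24 h) Ltk- cells expressing Kv1.5 were recorded by series-resistance-compensated whole-cell patch clamp, with 1 s steps from −70 to +60 mV at 0.2 Hz (pH 7.2 pipette, pH 7.4 bath). After control currents stabilized, inhibitor was perfused at rising concentrations, each to maximal block. IC50 was obtained by nonlinear regression.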

[2] = target: T1, Potassium voltage-gated channel subfamily A member 5; assay: Blockade of Kv1.5 channel expressed in LTK cells at 1 uM by patch clamp method; assay type: functional, cell-based
In short: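 Whole-cell patch clamp on Ltk- cells overexpressing Kv1.5, cultured 24–72 h and induced with dexamethasone for 24 h. Pipette solution was KCl/K2ATP/K4BAPTA/MgCl2/Hepes at pH 7.2; bath was NaCl/KCl/CaCl2/MgCl2/Hepes/glucose at pH 7.4. Cells were held at −70 mV and stepped to +60 mV for 1 s at 0.2 Hz. Current at pulse end was compared to control at 1 uM inhibitor.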

[3] = target: Voltage-gated inwardly rectifying potassium channel KCNH2 (Homo sapiens, UniProt Q12809); assay: Inhibition of hERG; assay type: toxicity
Sequence of Voltage-gated inwardly rectifying potassium channel KCNH2 (Q12809 whole entry): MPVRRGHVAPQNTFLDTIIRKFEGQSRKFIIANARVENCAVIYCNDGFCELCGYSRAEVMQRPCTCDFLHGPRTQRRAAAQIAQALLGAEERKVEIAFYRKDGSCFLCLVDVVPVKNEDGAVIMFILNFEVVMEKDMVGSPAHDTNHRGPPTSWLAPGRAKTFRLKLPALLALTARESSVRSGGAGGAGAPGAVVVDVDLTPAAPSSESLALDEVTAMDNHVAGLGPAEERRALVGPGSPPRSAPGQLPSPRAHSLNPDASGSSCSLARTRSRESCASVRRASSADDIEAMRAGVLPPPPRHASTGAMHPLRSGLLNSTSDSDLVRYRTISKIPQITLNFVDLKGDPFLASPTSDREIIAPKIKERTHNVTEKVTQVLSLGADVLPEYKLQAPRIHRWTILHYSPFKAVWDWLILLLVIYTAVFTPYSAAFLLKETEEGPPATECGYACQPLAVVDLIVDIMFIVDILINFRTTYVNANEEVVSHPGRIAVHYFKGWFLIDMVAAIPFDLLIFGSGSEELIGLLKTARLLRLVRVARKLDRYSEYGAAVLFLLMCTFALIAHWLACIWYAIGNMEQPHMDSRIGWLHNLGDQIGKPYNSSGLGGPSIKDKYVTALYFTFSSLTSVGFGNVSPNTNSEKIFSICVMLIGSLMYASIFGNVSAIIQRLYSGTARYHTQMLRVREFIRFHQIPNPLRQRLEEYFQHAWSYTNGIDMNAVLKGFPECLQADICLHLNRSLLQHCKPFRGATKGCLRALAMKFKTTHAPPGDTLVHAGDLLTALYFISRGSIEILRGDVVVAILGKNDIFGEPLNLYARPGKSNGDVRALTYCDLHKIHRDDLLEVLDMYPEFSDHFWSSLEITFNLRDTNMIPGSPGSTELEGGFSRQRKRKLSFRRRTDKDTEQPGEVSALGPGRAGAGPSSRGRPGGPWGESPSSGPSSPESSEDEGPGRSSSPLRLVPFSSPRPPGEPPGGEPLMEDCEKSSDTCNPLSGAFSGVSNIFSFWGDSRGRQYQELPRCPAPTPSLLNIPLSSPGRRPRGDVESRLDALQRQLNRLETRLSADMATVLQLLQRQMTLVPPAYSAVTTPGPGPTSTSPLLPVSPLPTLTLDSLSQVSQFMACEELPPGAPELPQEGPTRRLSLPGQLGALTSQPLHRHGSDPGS

[4] = target: Potassium voltage-gated channel subfamily A member 3 (Homo sapiens) (UniProt P22001); assay: Inhibition of Kv1.3 channel
Sequence of Potassium voltage-gated channel subfamily A member 3 (Homo sapiens) (P22001 whole entry): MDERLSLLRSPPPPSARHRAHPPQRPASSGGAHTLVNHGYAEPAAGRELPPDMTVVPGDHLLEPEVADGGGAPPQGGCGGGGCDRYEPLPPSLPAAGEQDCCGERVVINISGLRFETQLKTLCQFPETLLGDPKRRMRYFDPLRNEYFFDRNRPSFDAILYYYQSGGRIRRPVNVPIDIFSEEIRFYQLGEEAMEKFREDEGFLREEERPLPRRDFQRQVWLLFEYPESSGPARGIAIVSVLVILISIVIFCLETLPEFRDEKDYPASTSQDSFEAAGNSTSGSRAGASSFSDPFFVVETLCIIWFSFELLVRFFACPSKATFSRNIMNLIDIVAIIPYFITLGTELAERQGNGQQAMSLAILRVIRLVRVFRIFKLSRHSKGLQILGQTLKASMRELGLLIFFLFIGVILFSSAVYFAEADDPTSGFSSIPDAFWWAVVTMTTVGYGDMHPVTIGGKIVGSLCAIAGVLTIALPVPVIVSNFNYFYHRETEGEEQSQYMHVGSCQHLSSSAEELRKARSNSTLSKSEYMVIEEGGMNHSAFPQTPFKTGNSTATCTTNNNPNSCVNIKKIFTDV

Sus scrofa [5] = assay: Effect on ventricular effective refractory period in pig at 30 mg/kg after 15 mins; assay type: functional, organism-based; parameters: dose 30 mg/kg; settings: Cardiac ventricle
[6] = target: Voltage-gated L-type calcium channel (Homo sapiens, UniProt Q13936+Q13698+Q01668+O60840); assay: Inhibition of L type calcium channel; assay type: protein assay
Sus scrofa [7] = assay: Increase in atrial effective refractory period in pig at 30 mg/kg after 15 mins; assay type: functional, Cardiac atrium

Activity [2]	Compound	other results
–	COc1ccc(CCn2cc(C(=O)c3ccc(C)c(C)c3)nn2)cc1	Activity [1]: inactive
84%	COc1ccc(CCn2ncc(C(=O)c3ccc(OC)cc3)n2)cc1	–
86%	CCc1ccc(C(=O)c2cnn(CCc3ccc(OC)cc3)n2)cc1	–
88%	COc1ccc(CCn2ncc(C(=O)c3ccc(Cl)c(Cl)c3)n2)cc1	–
90%	COc1ccc(CCn2ncc(C(=O)c3ccc(C)c(C)c3)n2)cc1	Activity [3]: > 50 µM; Activity [4]: 10.1 µM; Activity (Sus scrofa [5]): inactive; IC50 [1]: 294 nM; Activity [6]: 26 µM; Activity (Sus scrofa [7]): 12%
97%	COc1ccc(CCn2ncc(C(=O)c3ccc(C(C)C)cc3)n2)cc1	–
85%	COc1ccc(CCn2ncc(C(=O)c3ccc(Cl)cc3)n2)cc1	–
99%	COc1ccc(CCn2ncc(C(=O)c3ccc(N(C)C)cc3)n2)cc1	–
22%	COc1ccc(CCn2ncc(C(=O)c3ccccc3Cl)n2)cc1	–
0%	COc1ccc(CCn2ncc(C(=O)c3ccc(N(C)C)cc3OC)n2)cc1	–
–	COc1ccc(CCN2C(=O)CSC2c2ccc(C)c(C)c2)cc1 (configuration not stated)	IC50 [1]: 137 nM
